This note sets out measurements from ChEMBL document CHEMBL1124029, “Novel DNA groove binding alkylators: design, synthesis, and biological evaluation” (1988).

A word on the Inhibition: it is the change of the read-out against control, counted positive when it falls.

A short description of assay [1]: (§1) Minimum cytotoxic concentration required to cause a microscopically detectable alteration of normal cell morphology. Type of assay: functional.
A short description of assay [2]: Minimum inhibitory concentration required to reduce virus induced cytopathogenicity by 50% against para influenza virus in WI-38 cell cultures. Type of assay: functional. A general note: Protection from cytopathic effect is a common read-out in antiviral testing.
The next assay relates to FM3A. As to the kind of experiment: Inhibition of proliferation of Murine mammary carcinoma (FM3A) cells was measured. Format: functional. Conditions: Mus musculus, read-out: ID50 (the source's name).
Assay [3] in a line: as §1. Format: functional. The source holds these as a separate data set.
Another assay concerns Human alphaherpesvirus 2. As to the kind of experiment: Minimum inhibitory concentration required to reduce virus induced cytopathogenicity by 50% against herpes simplex-2 virus in rabbit primary kidney cell cultures. Format: functional.
In the next assay the test system is Human rhinovirus 1A. The experiment in a line: Minimum inhibitory concentration required to reduce virus induced cytopathogenicity by 50% against rhino-1A virus in WI-38 cell cultures. Type of assay: functional.
Assay [4] deals with Coxsackievirus B4. As to the kind of experiment: Minimum inhibitory concentration required to reduce virus induced cytopathogenicity by 50% against Coxsackie type B4 virus in Vero B cell cultures. Type of assay: functional. The conditions noted are these: Enterovirus B.
In a further assay the test system is Sindbis virus. The experiment in a line: Minimum inhibitory concentration required to reduce virus induced cytopathogenicity by 50% against sindbis virus in Vero B cell cultures. Format: functional.
The next assay relates to NAMALVA. The experiment in a line: Inhibition of proliferation of Human B Lymphoblast (Namalva) cells was measured. Format: functional. Conditions: read-out: ID50 (the source's name).
The test system of assay [5] is Vesicular stomatitis virus. As to the kind of experiment: Minimum inhibitory concentration required to reduce virus induced cytopathogenicity by 50% against Vesicular stomatitis virus in HeLa cell cultures. Format: functional.
A further assay has as its system Raji. As to the kind of experiment: Inhibition of proliferation of Human B Lymphoblast (Raji) cells was measured. Type of assay: functional. The conditions noted are these: read-out: ID50 (the source's name).
The next assay relates to rhinovirus A9. The experiment in a line: Minimum inhibitory concentration required to reduce virus induced cytopathogenicity by 50% against rhino-9 virus in WI-38 cell cultures. Type of assay: functional. Conditions: Rhinovirus A.
The test system of assay [6] is Mammalian orthoreovirus 1. As to the kind of experiment: Minimum inhibitory concentration required to reduce virus induced cytopathogenicity by 50% against Reo-1 virus in WI-38 cell cultures. Format: functional.
Assay [7] relates to L1210. The experiment in a line: Percent inhibition of proliferation of Murine Leukemia (L1210) cells was measured. Also noted: concentration or dose not given beside the values. Type of assay: functional, Mus musculus. The essentials:
(§2)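 Mouse leukemia L1210 cells were grown in McCoy's 5A medium and P388D1 cells in Fischer's medium, each with 10% fetal calf serum. Compounds were dissolved in water, or sonicated and given as a suspension if poorly soluble. Cells were seeded at 1×10^5 per well and grown 72 h at 37 °C in 5% CO2. Viability was read by MTT formazan optical density at 570 nm (reference 630 nm).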

The test system of the next assay is MOLT-4F. The experiment in a line: Inhibition of proliferation of Human T Lymphoblast (Molt/4F) cells was measured. Type of assay: functional. Conditions: read-out: ID50 (the source's name).
For another assay, the system named is P388. As to the kind of experiment: Percent inhibition of proliferation of Murine Leukemia (P388) cells was measured. Type of assay: functional, Mus musculus. Also noted: concentration or dose not given beside the values. The essentials:
as §2

Assay [8] relates to L1210. The experiment in a line: Inhibition of proliferation of Murine Leukemia (L1210) cells was measured. Type of assay: functional. Conditions: Mus musculus, read-out: ID50 (the source's name).
For a further assay, the system named is Human alphaherpesvirus 1. As to the kind of experiment: Minimum inhibitory concentration required to reduce virus induced cytopathogenicity by 50% against herpes simplex-1 virus in rabbit primary kidney cell cultures. Format: functional.
For the next assay, the system named is Semliki Forest virus. The experiment in a line: Minimum inhibitory concentration required to reduce virus induced forest virus in Vero B cell cultures. Format: functional.
The next assay has as its system Poliovirus 1. As to the kind of experiment: Minimum inhibitory concentration required to reduce virus induced cytopathogenicity by 50% against polio type 1 virus in HeLa cell cultures. Type of assay: functional. The conditions noted are these: Enterovirus C.
Assay [9] relates to Coxsackievirus B4. The experiment in a line: Minimum inhibitory concentration required to reduce virus induced cytopathogenicity by 50% against Coxsackie type B4 virus in HeLa cell cultures. Format: functional. Conditions: Enterovirus B.
Another assay concerns Hepatoma cell line. As to the kind of experiment: Inhibition of proliferation of Human hepatoma cells was measured. Format: functional. The conditions noted are these: read-out: ID50 (the source's name).

For `Cl.Cn1cc(NC(=O)c2cc(NC(=O)CF)cn2C)cc1C(=O)NCCC(=N)N`, the MCC in assay [1] was > 100 µg/mL; in [3] it was > 200 µg/mL. Besides, the MIC in [2] is > 40 µg/mL; against Human alphaherpesvirus 2, 100 µg/mL; against Human rhinovirus 1A, > 200 µg/mL; with Coxsackievirus B4 [4], > 200 µg/mL; with Sindbis virus, > 200 µg/mL; in assay [5], 100 µg/mL. Further, the MIC against rhinovirus A9 was > 200 µg/mL; in assay [6], > 100 µg/mL; with Human alphaherpesvirus 1, 150 µg/mL; in the assay on Semliki Forest virus it was > 200 µg/mL. Further, the IC50 in the assay with FM3A was ≥ 100 µg/mL; with NAMALVA, 32.3 µg/mL; in the assay on Raji, 33.1 µg/mL; with MOLT-4F, 32.3 µg/mL; in the assay on L1210 [8] it was 40.3 µg/mL. Also, the Inhibition in the assay on L1210 [7] and with P388 was 0% throughout.
On to `Cl.Cn1cc(NC(=O)c2cc(NC(=O)C3CC3)cn2C)cc1C(=O)NCCC(=N)N`, for which the MCC was > 200 µg/mL in assay [1] and 100 µg/mL in [3]. Also, the MIC is > 100 µg/mL in assay [2]; 40 µg/mL against Human alphaherpesvirus 2; > 40 µg/mL in the assay on Human rhinovirus 1A; > 100 µg/mL against Coxsackievirus B4 [4]; > 100 µg/mL against Sindbis virus; > 100 µg/mL in assay [5]. The MIC against rhinovirus A9 was 20 µg/mL; in [6] it was > 100 µg/mL; against Human alphaherpesvirus 1, 20 µg/mL; with Semliki Forest virus, > 100 µg/mL. Moreover, the IC50 in the assay with FM3A is > 100 µg/mL; with Raji, 26.7 µg/mL; in the assay with MOLT-4F it was 7.8 µg/mL; in the assay with L1210 [8] it was > 100 µg/mL. For the same molecule, the Inhibition came to 3% in the assay with L1210 [7] and 8% in the assay with P388.
With `Cl.Cn1cc(NC(=O)c2cc(NC(=O)C(Cl)(Cl)Cl)cn2C)cc1C(=O)NCCC(=N)N`, the MCC was > 200 µg/mL in assay [1] and > 100 µg/mL in assay [3]. The MIC in the assay on Poliovirus 1 was > 40 µg/mL; in assay [2], > 100 µg/mL; against Coxsackievirus B4 [9], > 40 µg/mL; in the assay on Human alphaherpesvirus 2 it was > 100 µg/mL; with Human rhinovirus 1A, > 40 µg/mL; with Coxsackievirus B4 [4], > 100 µg/mL. Moreover, the MIC is > 100 µg/mL with Sindbis virus; > 40 µg/mL in [5]; > 40 µg/mL against rhinovirus A9; > 40 µg/mL in [6]; > 100 µg/mL against Human alphaherpesvirus 1; > 100 µg/mL in the assay on Semliki Forest virus. The IC50 in the assay with FM3A was > 100 µg/mL; in the assay on Raji, 68.7 µg/mL; in the assay on MOLT-4F, 84.3 µg/mL; in the assay on L1210 [8], 30.5 µg/mL. Besides, the results for the Inhibition in the assay with L1210 [7] and in the assay with P388 were 28% and 55%, respectively.
For `CC[N+](CC)(CC)CC.Cn1cc(NC(=O)c2cc(NC(=O)C(Cl)Cl)cn2C)cc1C(=O)NCCC(=N)N.O=S(=O)([O-])O`, the MCC was > 200 µg/mL in assay [1] and 200 µg/mL in assay [3]. For the same molecule, the MIC is > 100 µg/mL against Poliovirus 1; > 100 µg/mL in assay [2]; > 100 µg/mL against Coxsackievirus B4 [9]; 70 µg/mL against Human alphaherpesvirus 2; 40 µg/mL with Human rhinovirus 1A; > 40 µg/mL in the assay with Coxsackievirus B4 [4]. The MIC with Sindbis virus is > 100 µg/mL; in [5], > 200 µg/mL; against rhinovirus A9, 40 µg/mL; in assay [6], > 200 µg/mL; in the assay with Human alphaherpesvirus 1, 70 µg/mL; in the assay with Semliki Forest virus, > 100 µg/mL. Also, the IC50 was > 100 µg/mL in the assay on FM3A, 24.1 µg/mL in the assay on Raji, 27.2 µg/mL with MOLT-4F and > 100 µg/mL with L1210 [8]. Besides, the figures for the Inhibition with L1210 [7] and in the assay with P388 were 13% and 28%, respectively.
Turning to `Cl.Cn1cc(NC(=O)c2cc(NC(=O)CCl)cn2C)cc1C(=O)NCCC(=N)N`, the IC50 in the assay on Hepatoma cell line turned out to be 3.63 µg/mL; in the assay with FM3A, 13.3 µg/mL; in the assay with NAMALVA, 5.3 µg/mL; in the assay with Raji it was 3.09 µg/mL; in the assay with MOLT-4F, 28.7 µg/mL; in the assay with L1210 [8], 8.7 µg/mL. Besides, the MIC in the assay on Poliovirus 1 is > 100 µg/mL; in assay [2] it was > 100 µg/mL; in the assay with Coxsackievirus B4 [9] it was > 100 µg/mL; in the assay on Human alphaherpesvirus 2, 70 µg/mL; in the assay with Coxsackievirus B4 [4] it was > 100 µg/mL; with Sindbis virus, > 100 µg/mL. Moreover, the MIC is > 200 µg/mL in assay [5], > 100 µg/mL in assay [6], 70 µg/mL with Human alphaherpesvirus 1 and > 100 µg/mL in the assay on Semliki Forest virus. Besides, the MCC in assay [3] is ≥ 100 µg/mL. Also, the Inhibition in the assay with L1210 [7] was determined as 29%; in the assay on P388, 38%.
As to `Cl.Cn1cc(NC(=O)c2cc(NC(=O)CCCCl)cn2C)cc1C(=O)NCCC(=N)N`, the MCC in assay [1] and in assay [3] was > 200 µg/mL throughout. For the same molecule, the IC50 in the assay on FM3A was 74.1 µg/mL; in the assay with Raji it was > 100 µg/mL; in the assay with MOLT-4F, > 100 µg/mL; with L1210 [8], > 100 µg/mL. The MIC in the assay on Human alphaherpesvirus 2 is 150 µg/mL; in [5], > 400 µg/mL; in the assay on Human alphaherpesvirus 1, 300 µg/mL. Also, the Inhibition with L1210 [7] and in the assay on P388 was 0% throughout.
With `Cl.Cl.Cn1cc(NC(=O)c2cc(NC(=O)CNC(=N)N)cn2C)cc1C(=O)NCCC(=N)N` [CONGOCIDINE], the IC50 with Hepatoma cell line is 44.7 µg/mL; with MOLT-4F it was > 100 µg/mL. Further, the MIC in assay [2] is > 100 µg/mL; against Human alphaherpesvirus 2, > 10 µg/mL; in the assay with Coxsackievirus B4 [4] it was > 200 µg/mL; in the assay on Sindbis virus it was > 200 µg/mL; in assay [5] it was > 10 µg/mL; in assay [6] it was > 200 µg/mL. Besides, the MIC was > 10 µg/mL against Human alphaherpesvirus 1 and > 200 µg/mL against Semliki Forest virus. Moreover, the MCC in assay [3] was > 400 µg/mL.
`Cl.Cl.Cn1cc(NC(=O)c2cc(NC(=O)c3cc(NC=O)cn3C)cn2C)cc1C(=O)NCCC(=N)N`: the IC50 is 54.7 µg/mL in the assay with Hepatoma cell line; 30.6 µg/mL with FM3A; 22.5 µg/mL in the assay on NAMALVA; 23.7 µg/mL in the assay with Raji; 28.4 µg/mL in the assay on MOLT-4F; 27.1 µg/mL in the assay on L1210 [8]. The MCC in assay [1] and in assay [3] was > 200 µg/mL in each case. For the same molecule, the MIC is > 200 µg/mL in assay [2]; 70 µg/mL against Human alphaherpesvirus 2; > 200 µg/mL with Coxsackievirus B4 [4]; > 200 µg/mL with Sindbis virus; > 100 µg/mL in assay [5]; > 200 µg/mL in assay [6]. In addition, the MIC in the assay on Human alphaherpesvirus 1 is 70 µg/mL; against Semliki Forest virus it was > 200 µg/mL.
